In ChEMBL document CHEMBL1800044, “Structure-based design of novel boronic acid-based inhibitors of autotaxin” (J Med Chem, 2011):

Biological target: Autotaxin (Homo sapiens, UniProt Q13822)
Test: Inhibition of 6x-histidine-tagged human recombinant ATX expressed in HEK293 cells assessed as choline release using lysophosphatidylcholine as substrate after 4 hrs by choline release assay
Outline: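 Recombinant ATX at 10 nM final (~20 nM in enzyme half) in 50 mM Tris-HCl pH 7.4, 0.01% Triton X-100, inhibitor added in DMSO. LPC (18:1) at 40 μM final, buffer with 10 mM MgCl2 and 10 mM CaCl2. Ten concentrations, 0.01–30 μM. Controls were DMSO alone and LPC without enzyme.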

Structure (SMILES)	IC50 [nM]
O=C1SC(Cc2ccc(OCc3ccc(B(O)O)cc3)cc2)C(=O)N1Cc1ccc(F)cc1 (centres undefined)	25
O=C1SC(Cc2ccc(OCc3ccc(B(O)O)cc3)cc2)C(O)N1Cc1ccc(F)cc1 (centres undefined)	1590
O=c1sc(Cc2ccc(OCc3ccc(B(O)O)cc3)cc2)cn1Cc1ccc(F)cc1	683
O=C1N/C(=C\c2ccc(OCc3ccc(B(O)O)cc3)cc2)C(=O)N1Cc1ccc(F)cc1	26
CN1C(=O)N(Cc2ccc(F)cc2)C(=O)/C1=C\c1ccc(OCc2ccc(B(O)O)cc2)cc1	5.3
CN1C(=O)N(Cc2ccc(F)cc2)C(=O)/C1=C/c1ccc(OCc2ccc(B(O)O)cc2)cc1	6.7
O=C1C/C(=C\c2ccc(OCc3ccc(B(O)O)cc3)cc2)C(=O)N1Cc1ccc(F)cc1	7.3
O=C1[C@@H]2Cc3ccc(OCc4ccc(B(O)O)cc4)cc3CN2C(=O)N1Cc1ccc(F)cc1	55
O=C1[C@H]2Cc3ccc(OCc4ccc(B(O)O)cc4)cc3CN2C(=O)N1Cc1ccc(F)cc1	59

The remaining lines, values ahead:

IC50 [nM]	Structure (SMILES)
147	O=C(Nc1ccc(B(O)O)cc1)c1ccc(/C=C2\SC(=O)N(Cc3ccc(F)cc3)C2=O)cc1
71	O=C(NCc1ccc(B(O)O)cc1)c1ccc(/C=C2\SC(=O)N(Cc3ccc(F)cc3)C2=O)cc1
10	O=C(Nc1ccc(/C=C2\SC(=O)N(Cc3ccc(F)cc3)C2=O)cc1)c1ccc(B(O)O)cc1
8.3	O=C1S/C(=C\c2ccc(NCc3ccc(B(O)O)cc3)cc2)C(=O)N1Cc1ccc(F)cc1
> 5000	O=C1S/C(=C\c2ccc(/C=C/c3ccc(B(O)O)cc3)cc2)C(=O)N1Cc1ccc(F)cc1
